Results taken from ChEMBL document CHEMBL4376901, “Azo-PROTAC: Novel Light-Controlled Small-Molecule Tool for Protein Knockdown” (J Med Chem, 2020).
pEC50, pIC50: −log10 of the molar value. Values belong to the molecule of their own block, whether it stands above or below them. The source made the active and inactive calls. The rule behind the calls is not given here.

What was measured:
HCT-116 = assay: Cytotoxicity against human HCT116 cells assessed as inhibition of cell viability incubated for 48 hrs by Cell-titer-Glo luminescent cell viability assay; assay type: functional, cell-based
K562 [1] = assay: Effect on ABL gene expression in human K562 cells at 50 to 500 nM incubated for 36 hrs by RT-qPCR analysis; assay type: ADME, cell-based; settings: k562, 36 h, 0.5 µM
A549 = assay: Cytotoxicity against human A549 cells assessed as inhibition of cell viability incubated for 48 hrs by Cell-titer-Glo luminescent cell viability assay; assay type: functional, cell-based
[2] = target: T1, Protein cereblon/Tyrosine-protein kinase ABL1/Breakpoint cluster region protein (Homo sapiens) (UniProt P00519+P11274+Q96SW2); assay: Protac activity at CRBN/BCR-ABL in human K562 cells assessed as reduction in BCR-ABL protein levels at 250 nM incubated for 10 hrs by Western blot analysis; assay type: cell-based
Procedure, shortened: (§1)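 Time-course in K562 cells at a fixed 250 nM PROTAC, run separately with the trans and cis forms. Cells were harvested at several time points. BCR-ABL and ABL protein levels were read by Western blot.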

[3] = target: T1, Protein cereblon/Tyrosine-protein kinase ABL1/Breakpoint cluster region protein (Homo sapiens); assay: Protac activity at CRBN/BCR-ABL in human K562 cells assessed as reduction in BCR-ABL protein levels pre-treated with lenalidomide followed by compound addition at 250 nM incubated for 24 hrs by Western blot analysis; assay type: cell-based
MCF7 = assay: Cytotoxicity against human MCF7 cells assessed as inhibition of cell viability incubated for 48 hrs by Cell-titer-Glo luminescent cell viability assay; assay type: functional, cell-based
[4] = target: T2, Protein cereblon/Tyrosine-protein kinase ABL1 (Homo sapiens) (UniProt P00519+Q96SW2); assay: Protac activity at CRBN/ABL in human K562 cells assessed as reduction in ABL protein levels at 250 nM incubated for 10 hrs by Western blot analysis; assay type: cell-based; procedure, shortened: as §1
[5] = target: T2, Protein cereblon/Tyrosine-protein kinase ABL1 (Homo sapiens); assay: Protac activity at CRBN/ABL in human K562 cells assessed as reduction in ABL protein levels at 250 nM incubated for 32 hrs by Western blot analysis; assay type: cell-based; parameters: scale not given: the % may be the effect or the level left; procedure, shortened: as §1
[6] = Half life for spontaneous thermal relaxation under dark condition at 25 degC; assay type: physicochemical
[7] = target: T2, Protein cereblon/Tyrosine-protein kinase ABL1 (Homo sapiens); assay: Protac activity at CRBN/ABL in human K562 cells assessed as reduction in ABL protein levels incubated for 24 hrs followed by exposure to UV-C light every 4 hrs by Western blot analysis; assay type: cell-based
Procedure, shortened: (§2)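 K562 cells were treated with the trans form for 24 h, then moved to fresh medium and split into two groups. One group was exposed to UV-C light every 4 h and harvested. The control group was harvested without irradiation at 0, 4, 8, 12, 16 and 24 h. Proteins were read by Western blot.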

[8] = target: T1, Protein cereblon/Tyrosine-protein kinase ABL1/Breakpoint cluster region protein (Homo sapiens); assay: Protac activity at CRBN/BCR-ABL in human K562 cells assessed as reduction in BCR-ABL protein levels at 250 nM incubated for 32 hrs by Western blot analysis; assay type: cell-based; parameters: scale not given: the % may be the effect or the level left; procedure, shortened: as §1
[9] = target: T2, Protein cereblon/Tyrosine-protein kinase ABL1 (Homo sapiens); assay: Protac activity at CRBN/ABL in human K562 cells assessed as reduction in ABL protein levels pre-treated with lenalidomide followed by compound addition at 250 nM incubated for 24 hrs by Western blot analysis; assay type: cell-based
[10] = target: T1, Protein cereblon/Tyrosine-protein kinase ABL1/Breakpoint cluster region protein (Homo sapiens); assay: Protac activity at CRBN/BCR-ABL in human K562 cells assessed as reduction in BCR-ABL protein levels pre-treated with NEDD8-activating enzyme (NAE) inhibitor MLN4924 followed by compound addition at 250 nM incubated for 24 hrs by Western blot analysis; assay type: cell-based
[11] = target: T2, Protein cereblon/Tyrosine-protein kinase ABL1 (Homo sapiens); assay: Protac activity at CRBN/ABL in human K562 cells assessed as reduction in ABL protein levels pre-treated with NEDD8-activating enzyme (NAE) inhibitor MLN4924 followed by compound addition at 250 nM incubated for 24 hrs by Western blot analysis; assay type: cell-based
[12] = target: T2, Protein cereblon/Tyrosine-protein kinase ABL1 (Homo sapiens); assay: Protac activity at CRBN/ABL in human K562 cells assessed as reduction in ABL protein levels incubated for 24 hrs by Western blot analysis
[13] = target: T2, Protein cereblon/Tyrosine-protein kinase ABL1 (Homo sapiens); assay: Protac activity at CRBN/ABL in human K562 cells assessed as reduction in ABL protein levels at 100 nM incubated for 24 hrs by Western blot analysis
[14] = target: T1, Protein cereblon/Tyrosine-protein kinase ABL1/Breakpoint cluster region protein (Homo sapiens); assay: Protac activity at CRBN/BCR-ABL in human K562 cells assessed as reduction in BCR-ABL protein levels at 250 nM incubated for 4 hrs by Western blot analysis; assay type: cell-based; settings: in the assay text read “10 hrs” for “4 hrs”; procedure, shortened: as §1
[15] = Stability in presence of 20 mM of GSH reduced in DMSO/PBS buffer (1:1) solution incubated for 48 hrs; assay type: physicochemical
[16] = Drug metabolism assessed as photoisomerization to cis-isomer after exposure to UV-C light and measured up to 120 mins by UV-visible absorption spectra analysis
K562 [17] = assay: Cytotoxicity against human K562 cells assessed as inhibition of cell viability incubated for 48 hrs by Cell-titer-Glo luminescent cell viability assay; assay type: functional, cell-based; settings: K562, 48 h
[18] = Drug metabolism assessed as photoisomerization to cis-isomer after exposure to white light light up to 240 mins by UV-visible absorption spectra analysis
[19] = Drug metabolism assessed as photoisomerization to cis-isomer after exposure to UV-C light and measured after 1 hr by UV-visible absorption spectra analysis
[20] = target: T2, Protein cereblon/Tyrosine-protein kinase ABL1 (Homo sapiens); assay: Protac activity at CRBN/ABL in human K562 cells assessed as reduction in ABL protein levels pre-treated with ABL inhibitor dasatinib followed by compound addition at 250 nM incubated for 24 hrs by Western blot analysis; assay type: cell-based
[21] = target: T1, Protein cereblon/Tyrosine-protein kinase ABL1/Breakpoint cluster region protein (Homo sapiens); assay: Protac activity at CRBN/BCR-ABL in human K562 cells assessed as reduction in BCR-ABL protein levels pre-treated with ABL inhibitor dasatinib followed by compound addition at 250 nM incubated for 24 hrs by Western blot analysis; assay type: cell-based
[22] = target: T1, Protein cereblon/Tyrosine-protein kinase ABL1/Breakpoint cluster region protein (Homo sapiens); assay: Protac activity at CRBN/BCR-ABL in human K562 cells assessed as reduction in BCR-ABL protein levels incubated for 24 hrs followed by exposure to UV-C light every 4 hrs by Western blot analysis; assay type: cell-based; procedure, shortened: as §2
[23] = target: T2, Protein cereblon/Tyrosine-protein kinase ABL1 (Homo sapiens); assay: Protac activity at CRBN/ABL in human K562 cells assessed as reduction in ABL protein levels at 250 nM incubated for 4 hrs by Western blot analysis; assay type: cell-based; procedure, shortened: as §1
[24] = target: T2, Protein cereblon/Tyrosine-protein kinase ABL1 (Homo sapiens); assay: Protac activity at CRBN/ABL in human K562 cells assessed as reduction in ABL protein levels incubated for 24 hrs followed by exposure to white light up to 24 hrs by Western blot analysis; assay type: cell-based
[25] = target: T1, Protein cereblon/Tyrosine-protein kinase ABL1/Breakpoint cluster region protein (Homo sapiens); assay: Protac activity at CRBN/BCR-ABL in human K562 cells assessed as reduction in BCR-ABL protein levels incubated for 24 hrs followed by exposure to white light up to 24 hrs hrs by Western blot analysis; assay type: cell-based
Procedure, shortened: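 Cells were preincubated with the cis form while shielded from light, then moved to fresh medium and exposed to visible light. BCR-ABL was followed over time by Western blot.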

[26] = target: T1, Protein cereblon/Tyrosine-protein kinase ABL1/Breakpoint cluster region protein (Homo sapiens); assay: Protac activity at CRBN/BCR-ABL in human K562 cells assessed as reduction in BCR-ABL protein levels at 100 nM incubated for 24 hrs by Western blot analysis
K562 [27] = assay: Antiproliferative activity against human K562 cells assessed as inhibition of cell proliferation incubated for 48 hrs by CCK8 assay; assay type: functional, cell-based; settings: K562, 48 h
[28] = target: T1, Protein cereblon/Tyrosine-protein kinase ABL1/Breakpoint cluster region protein (Homo sapiens); assay: Protac activity at CRBN/BCR-ABL in human K562 cells assessed as reduction in BCR-ABL protein levels incubated for 24 hrs by Western blot analysis
[29] = target: T2, Protein cereblon/Tyrosine-protein kinase ABL1 (Homo sapiens); assay: Protac activity at CRBN/ABL in human K562 cells assessed as reduction in ABL protein levels at 50 to 250 nM incubated for 24 hrs by Western blot analysis; assay type: cell-based
Procedure, shortened: (§3)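 K562 cells were exposed for 24 h to a concentration gradient of the trans or cis form. BCR-ABL and ABL protein levels were assessed by Western blot in a dose-effect design.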

[30] = target: T1, Protein cereblon/Tyrosine-protein kinase ABL1/Breakpoint cluster region protein (Homo sapiens); assay: Protac activity at CRBN/BCR-ABL in human K562 cells assessed as reduction in BCR-ABL protein levels at 50 to 250 nM incubated for 24 hrs by Western blot analysis; assay type: cell-based; procedure, shortened: as §3
[31] = target: T1, Protein cereblon/Tyrosine-protein kinase ABL1/Breakpoint cluster region protein (Homo sapiens); assay: Protac activity at CRBN/BCR-ABL in human K562 cells assessed as reduction in BCR-ABL protein levels at 500 nM incubated for 24 hrs by Western blot analysis
[32] = target: T2, Protein cereblon/Tyrosine-protein kinase ABL1 (Homo sapiens); assay: Protac activity at CRBN/ABL in human K562 cells assessed as reduction in ABL protein levels at 500 nM incubated for 24 hrs by Western blot analysis

T2 sequence (P00519 whole entry, looked up): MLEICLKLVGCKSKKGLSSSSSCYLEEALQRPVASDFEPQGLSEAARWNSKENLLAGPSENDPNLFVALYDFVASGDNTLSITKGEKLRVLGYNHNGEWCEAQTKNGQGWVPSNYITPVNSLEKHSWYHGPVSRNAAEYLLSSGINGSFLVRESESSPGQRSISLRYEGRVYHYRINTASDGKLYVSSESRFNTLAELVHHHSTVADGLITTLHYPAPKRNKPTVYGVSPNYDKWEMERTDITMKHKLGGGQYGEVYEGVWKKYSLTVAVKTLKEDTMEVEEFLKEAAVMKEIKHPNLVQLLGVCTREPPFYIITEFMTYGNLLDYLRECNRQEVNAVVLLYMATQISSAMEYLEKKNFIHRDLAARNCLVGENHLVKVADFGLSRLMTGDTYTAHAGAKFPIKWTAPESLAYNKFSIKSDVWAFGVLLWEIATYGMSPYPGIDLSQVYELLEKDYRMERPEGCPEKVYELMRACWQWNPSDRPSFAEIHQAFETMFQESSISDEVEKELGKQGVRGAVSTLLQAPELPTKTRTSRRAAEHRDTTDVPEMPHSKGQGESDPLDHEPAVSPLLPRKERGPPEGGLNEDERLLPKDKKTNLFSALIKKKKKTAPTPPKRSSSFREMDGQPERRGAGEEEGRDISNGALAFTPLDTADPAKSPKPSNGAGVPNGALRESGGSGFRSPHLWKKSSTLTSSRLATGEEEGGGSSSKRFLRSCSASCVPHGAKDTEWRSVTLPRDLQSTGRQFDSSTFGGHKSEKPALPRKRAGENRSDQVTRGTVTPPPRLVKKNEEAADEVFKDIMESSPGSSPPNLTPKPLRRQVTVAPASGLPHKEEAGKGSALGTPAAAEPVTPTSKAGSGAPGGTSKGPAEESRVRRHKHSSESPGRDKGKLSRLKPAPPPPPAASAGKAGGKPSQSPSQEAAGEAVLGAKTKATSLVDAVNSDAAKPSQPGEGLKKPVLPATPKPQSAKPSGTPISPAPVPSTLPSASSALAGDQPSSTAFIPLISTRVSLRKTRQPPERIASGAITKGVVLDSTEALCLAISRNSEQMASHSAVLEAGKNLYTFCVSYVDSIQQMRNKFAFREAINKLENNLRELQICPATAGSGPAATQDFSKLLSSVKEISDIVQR
T2 sequence (Q96SW2 whole entry, looked up): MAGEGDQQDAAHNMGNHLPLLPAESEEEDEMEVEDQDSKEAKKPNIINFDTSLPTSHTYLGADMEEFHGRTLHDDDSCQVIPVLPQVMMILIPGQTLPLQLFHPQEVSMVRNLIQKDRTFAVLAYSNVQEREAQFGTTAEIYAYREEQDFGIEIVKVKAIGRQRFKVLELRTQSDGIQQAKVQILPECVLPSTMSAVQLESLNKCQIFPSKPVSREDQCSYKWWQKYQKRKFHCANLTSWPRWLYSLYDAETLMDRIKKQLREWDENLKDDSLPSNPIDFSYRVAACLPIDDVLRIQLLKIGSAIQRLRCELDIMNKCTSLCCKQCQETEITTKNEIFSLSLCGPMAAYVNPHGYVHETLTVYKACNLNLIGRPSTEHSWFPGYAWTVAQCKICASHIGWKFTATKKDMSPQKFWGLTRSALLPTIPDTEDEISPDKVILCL
T1 sequence (P00519 whole entry, looked up): as the sequence (P00519 whole entry, looked up) above
T1 sequence (P11274 whole entry, looked up): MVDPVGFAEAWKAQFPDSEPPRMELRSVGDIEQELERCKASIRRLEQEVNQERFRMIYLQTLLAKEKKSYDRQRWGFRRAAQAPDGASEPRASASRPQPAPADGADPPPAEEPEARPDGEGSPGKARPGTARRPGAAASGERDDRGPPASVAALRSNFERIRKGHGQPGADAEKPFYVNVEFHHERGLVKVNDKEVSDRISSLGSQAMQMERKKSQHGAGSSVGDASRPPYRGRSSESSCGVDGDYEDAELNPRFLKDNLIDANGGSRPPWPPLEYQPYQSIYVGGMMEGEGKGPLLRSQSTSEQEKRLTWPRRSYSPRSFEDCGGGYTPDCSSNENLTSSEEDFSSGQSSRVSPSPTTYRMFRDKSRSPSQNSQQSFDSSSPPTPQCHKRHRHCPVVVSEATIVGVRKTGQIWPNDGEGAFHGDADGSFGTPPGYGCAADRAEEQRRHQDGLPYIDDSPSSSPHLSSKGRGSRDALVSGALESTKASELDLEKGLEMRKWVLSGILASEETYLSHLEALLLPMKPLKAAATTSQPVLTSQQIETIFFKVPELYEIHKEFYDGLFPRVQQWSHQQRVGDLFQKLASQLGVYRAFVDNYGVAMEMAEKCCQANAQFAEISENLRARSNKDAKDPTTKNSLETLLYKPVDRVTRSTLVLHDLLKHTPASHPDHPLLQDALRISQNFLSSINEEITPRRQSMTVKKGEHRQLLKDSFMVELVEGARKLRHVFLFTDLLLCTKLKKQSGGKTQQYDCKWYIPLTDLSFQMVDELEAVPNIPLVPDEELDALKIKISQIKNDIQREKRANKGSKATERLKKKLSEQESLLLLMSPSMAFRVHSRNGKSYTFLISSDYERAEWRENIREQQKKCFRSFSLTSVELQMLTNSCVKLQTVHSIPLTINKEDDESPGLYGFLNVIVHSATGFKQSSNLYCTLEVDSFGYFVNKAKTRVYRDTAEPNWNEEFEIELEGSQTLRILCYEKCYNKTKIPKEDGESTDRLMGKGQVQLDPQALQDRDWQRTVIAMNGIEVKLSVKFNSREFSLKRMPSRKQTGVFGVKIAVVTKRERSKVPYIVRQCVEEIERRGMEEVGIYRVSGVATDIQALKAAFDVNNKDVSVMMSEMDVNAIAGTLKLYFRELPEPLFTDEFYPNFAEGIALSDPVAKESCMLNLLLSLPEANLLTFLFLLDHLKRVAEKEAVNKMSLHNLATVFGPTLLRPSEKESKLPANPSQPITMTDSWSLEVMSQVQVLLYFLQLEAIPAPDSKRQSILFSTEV
T1 sequence (Q96SW2 whole entry, looked up): as the sequence (Q96SW2 whole entry, looked up) above

Activity [2]: Active
Activity [3]: inactive
Activity [4]: Active
Activity [5]: > 90%
t1/2 [6]: 10.3 h
Activity [7]: inactive
Activity [8]: > 90%
Activity [9]: inactive
Activity [10]: inactive
Activity [11]: inactive
Activity [12]: Dose-dependent effect
Activity [13]: Active
Activity [14]: Active
Stability [15]: Stable
Activity [20]: inactive
Activity [21]: inactive
Activity [22]: inactive
Activity [23]: Active
Activity [24]: Active
Activity [25]: Active
Activity [26]: Active
pIC50 (K562 [27]): 7.17
Activity [28]: Dose-dependent effect
Structure (SMILES): Cc1nc(Nc2ncc(C(=O)Nc3c(C)cccc3Cl)s2)cc(N2CCN(CCCCOc3ccc(/N=N/c4ccc(C(=O)Nc5cccc6c5CN(C5CCC(=O)NC5=O)C6=O)cc4)cc3)CC2)n1 (stereo unspecified)
Activity (HCT-116): inactive
Activity (K562 [1]): Non-Toxic
Activity (A549): inactive
Activity (MCF7): inactive
Drug metabolism [16]: Metabolite detected
pEC50 (K562 [17]): 7.55
Drug metabolism [18]: Metabolite detected
Drug metabolism [19]: Metabolite detected

Activity [29]: inactive
Activity [30]: inactive
Structure (SMILES): Cc1nc(Nc2ncc(C(=O)Nc3c(C)cccc3Cl)s2)cc(N2CCN(CCCCOc3ccc(/N=N/c4ccc(C(=O)Nc5cccc6c5CN(C5CCC(=O)N(C)C5=O)C6=O)cc4)cc3)CC2)n1 (single isomer, unassigned; (-))

Activity [5]: inactive
Activity [8]: inactive
Activity [31]: inactive
Activity ([24]; TDE = time-dependent effect): Tde
Activity ([25]; TDE = time-dependent effect): Tde
Activity [32]: inactive
Structure (SMILES): Cc1nc(Nc2ncc(C(=O)Nc3c(C)cccc3Cl)s2)cc(N2CCN(CCCCOc3ccc(/N=N\c4ccc(C(=O)Nc5cccc6c5CN(C5CCC(=O)NC5=O)C6=O)cc4)cc3)CC2)n1 (stereo unspecified)

Activity [13]: Active
Activity [26]: Active
Structure (SMILES): Cc1nc(Nc2ncc(C(=O)Nc3c(C)cccc3Cl)s2)cc(N2CCN(CCOc3ccc(/N=N/c4ccc(C(=O)Nc5cccc6c5CN(C5CCC(=O)NC5=O)C6=O)cc4)cc3)CC2)n1 (stereo unspecified)
